The subject of data set [1] is Human immunodeficiency virus 1. Put plainly: Antiviral activity against wild-type HIV-1 NL4-3 harboring vesicular stomatitis virus glycoprotein infected in HEK293T cells pretreated with cells for 15 mins followed by viral infection measured after 48 hrs by luciferase reporter gene assay. In kind it is functional, cell-based. The following applies: Human immunodeficiency virus 1, NL4-3, HEK-293T. The gist of the method:
(§1)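 VSV-G-pseudotyped HIV-1 (wild-type or RT mutant) produced by co-transfection of HEK293T cells (calcium phosphate), supernatant harvested 48 h, 0.22 µm filtered, normalised by p24 ELISA to 0.2 ng p24/mL.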

For data set [2], the system named is Human immunodeficiency virus 1. Put plainly: Antiviral activity against HIV-1 NL4-3 harboring RT-K103N/Y188L double mutant infected in HEK293T cells coexpressing vesicular stomatitis virus glycoprotein pretreated with cells for 15 mins followed by viral infection measured after 48 hrs by luciferase reporter gene assay. Format: functional, cell-based. Conditions: hek-293t. Summed up:
as §1

Data set [3] relates to Human immunodeficiency virus 1. Put plainly: Ratio of IC50 for HIV-1 NL4-3 harboring RT-L100I/K103N double mutant infected in HEK293T cells co-expressing vesicular stomatitis virus glycoprotein to IC50 for wild-type HIV-1 NL4-3 infected in HEK293T cells co-expressing vesicular stomatitis virus glycoprotein. Format: functional, HEK-293T. The gist of the method:
(§2)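 Fold change: mean IC50 against each RT-mutant VSV-G-pseudotyped virus divided by IC50 against wild-type pseudovirus. Both values come from the same HEK293T assay: 0.2 ng p24/mL inoculum, compound added 15 min before infection, luciferase read-out at 48 h.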

The test system of data set [4] is Human immunodeficiency virus 1. Put plainly: Ratio of IC50 for HIV-1 NL4-3 harboring RT-K103N/Y188L double mutant infected in HEK293T cells co-expressing vesicular stomatitis virus glycoprotein to IC50 for wild-type HIV-1 NL4-3 infected in HEK293T cells co-expressing vesicular stomatitis virus glycoprotein. Format: functional, HEK-293T. The gist of the method: as §2

Data set [5] concerns Human immunodeficiency virus 1. The data set is described as follows: Ratio of IC50 for HIV-1 NL4-3 harboring RT-K103N/Y181C double mutant infected in HEK293T cells co-expressing vesicular stomatitis virus glycoprotein to IC50 for wild-type HIV-1 NL4-3 infected in HEK293T cells co-expressing vesicular stomatitis virus glycoprotein. In kind it is functional, HEK-293T. The gist of the method:
as §2

The test system of data set [6] is Human immunodeficiency virus 1. Put plainly: Antiviral activity against HIV-1 NL4-3 harboring RT-K103N mutant infected in HEK293T cells coexpressing vesicular stomatitis virus glycoprotein pretreated with cells for 15 mins followed by viral infection measured after 48 hrs by luciferase reporter gene assay. In kind it is functional, cell-based. Conditions: hek-293t. Summed up: as §1
Background: A reporter such as luciferase makes a cellular process visible.

The test system of data set [7] is Human immunodeficiency virus 1. The data set is described as follows: Antiviral activity against HIV-1 NL4-3 harboring RT-K103N/G190A double mutant infected in HEK293T cells coexpressing vesicular stomatitis virus glycoprotein pretreated with cells for 15 mins followed by viral infection measured after 48 hrs by luciferase reporter gene assay. In kind it is functional, cell-based. Conditions: hek-293t. Summed up: as §1

The subject of data set [8] is Human immunodeficiency virus 1. The data set is described as follows: Antiviral activity against HIV-1 NL4-3 harboring RT-K103N/Y181C double mutant infected in HEK293T cells coexpressing vesicular stomatitis virus glycoprotein pretreated with cells for 15 mins followed by viral infection measured after 48 hrs by luciferase reporter gene assay. Conditions: hek-293t. In kind it is functional, cell-based. Summed up: as §1

Data set [9] relates to Human immunodeficiency virus 1. The data set is described as follows: Antiviral activity against HIV-1 NL4-3 harboring RT-K103N/V108I double mutant infected in HEK293T cells coexpressing vesicular stomatitis virus glycoprotein pretreated with cells for 15 mins followed by viral infection measured after 48 hrs by luciferase reporter gene assay. In kind it is functional, cell-based. The following applies: hek-293t. Summed up: as §1

Data set [10] is described as follows: Cytotoxicity against HEK293T cells at 10 uM after 48 hrs by cell proliferation assay. Format: toxicity, cell-based. The following applies: human, hek-293t. Summed up: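 HEK 293T cells seeded at 1×10^4 cells/well, treated next day with serially diluted compounds and cultured 48 h; viability read with a cell proliferation assay kit per manufacturer's instructions. Footnote reports testing at a final concentration of 10 μM.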

Data set [11] has as its system Human immunodeficiency virus 1. The data set is described as follows: Ratio of IC50 for HIV-1 NL4-3 harboring RT-K103N/V108I double mutant infected in HEK293T cells co-expressing vesicular stomatitis virus glycoprotein to IC50 for wild-type HIV-1 NL4-3 infected in HEK293T cells co-expressing vesicular stomatitis virus glycoprotein. Format: functional, HEK-293T. The gist of the method:
as §2

Data set [12] deals with Human immunodeficiency virus 1. The data set is described as follows: Ratio of IC50 for HIV-1 NL4-3 harboring RT-K103N/G190A double mutant infected in HEK293T cells co-expressing vesicular stomatitis virus glycoprotein to IC50 for wild-type HIV-1 NL4-3 infected in HEK293T cells co-expressing vesicular stomatitis virus glycoprotein. Format: functional, HEK-293T. Summed up: as §2

Data set [13] relates to Human immunodeficiency virus 1. The data set is described as follows: Ratio of IC50 for HIV-1 NL4-3 harboring RT-Y188L mutant infected in HEK293T cells co-expressing vesicular stomatitis virus glycoprotein to IC50 for wild-type HIV-1 NL4-3 infected in HEK293T cells co-expressing vesicular stomatitis virus glycoprotein. Format: functional, HEK-293T. The gist of the method: as §2

For data set [14], the system named is Human immunodeficiency virus 1. Put plainly: Antiviral activity against HIV-1 NL4-3 harboring RT-Y181C mutant infected in HEK293T cells coexpressing vesicular stomatitis virus glycoprotein pretreated with cells for 15 mins followed by viral infection measured after 48 hrs by luciferase reporter gene assay. Format: functional, cell-based. Conditions: hek-293t. Summed up:
as §1

Data set [15] relates to Human immunodeficiency virus 1. The data set is described as follows: Ratio of IC50 for HIV-1 NL4-3 harboring RT-K103N/P225H double mutant infected in HEK293T cells co-expressing vesicular stomatitis virus glycoprotein to IC50 for wild-type HIV-1 NL4-3 infected in HEK293T cells co-expressing vesicular stomatitis virus glycoprotein. In kind it is functional, HEK-293T. Summed up: as §2

For data set [16], the system named is Human immunodeficiency virus 1. Put plainly: Ratio of IC50 for HIV-1 NL4-3 harboring RT-K103N mutant infected in HEK293T cells co-expressing vesicular stomatitis virus glycoprotein to IC50 for wild-type HIV-1 NL4-3 infected in HEK293T cells co-expressing vesicular stomatitis virus glycoprotein. Format: functional, HEK-293T.
Data set [17] concerns Human immunodeficiency virus 1. The data set is described as follows: Ratio of IC50 for HIV-1 NL4-3 harboring RT-Y181C mutant infected in HEK293T cells co-expressing vesicular stomatitis virus glycoprotein to IC50 for wild-type HIV-1 NL4-3 infected in HEK293T cells co-expressing vesicular stomatitis virus glycoprotein. In kind it is functional, HEK-293T. Summed up: as §2

For data set [18], the system named is Human immunodeficiency virus 1. The data set is described as follows: Antiviral activity against HIV-1 NL4-3 harboring RT-Y188L mutant infected in HEK293T cells coexpressing vesicular stomatitis virus glycoprotein pretreated with cells for 15 mins followed by viral infection measured after 48 hrs by luciferase reporter gene assay. Format: functional, cell-based. The following applies: hek-293t. The gist of the method:
as §1

Data set [19] deals with Human immunodeficiency virus 1. Put plainly: Antiviral activity against HIV-1 NL4-3 harboring RT-K103N/P225H double mutant infected in HEK293T cells coexpressing vesicular stomatitis virus glycoprotein pretreated with cells for 15 mins followed by viral infection measured after 48 hrs by luciferase reporter gene assay. Format: functional, cell-based. The following applies: hek-293t. Summed up:
as §1

Data set [20] deals with Human immunodeficiency virus 1. The data set is described as follows: Antiviral activity against HIV-1 NL4-3 harboring RT-L100I/K103N double mutant infected in HEK293T cells coexpressing vesicular stomatitis virus glycoprotein pretreated with cells for 15 mins followed by viral infection measured after 48 hrs by luciferase reporter gene assay. Format: functional, cell-based. The following applies: hek-293t. The gist of the method: as §1

As usually defined, the IC50 is the point on the concentration scale where inhibition reaches its midpoint. As to `Fc1cc(F)cc(Cc2sc(NCc3ccc4c(c3)CCO4)nc2-c2ccccc2)c1`, the IC50 in [1] is 37 to 37.2 nM; in [2], more than 10000 nM; in data set [6], 1410 nM; in [7], 2000 nM; in data set [8], more than 10000 nM; in data set [9], 10400 nM. Besides, the IC50 in data set [14] was 5560 nM; in data set [18], more than 10000 nM; in data set [19] it was 5030 nM; in data set [20], 1170 nM. Besides, the “Ratio IC50” value in [3] is reported as 31.5; in [4], more than 268.8; in data set [5], more than 268.8; in data set [11], 279.6; in data set [12] it was 53.8; in data set [13], more than 268.8. Also, the “Ratio IC50” value in data set [15] worked out at 135.2; in data set [16], 37.9; in data set [17], 149.5. Also, in data set [10], the Activity result was “Non-Toxic”.
Turning to `Clc1cccc(Cl)c1Cc1sc(NCc2ccc3c(c2)CCO3)nc1-c1ccccc1`, the IC50 in data set [1] is 61.8 to 62 nM; in data set [2], more than 10000 nM; in data set [6] it was 1530 nM; in data set [7] it was 560 nM; in data set [8], more than 10000 nM; in [9], 3000 nM. The IC50 was 390 nM in [14], more than 10000 nM in [18], more than 10000 nM in data set [19] and 5050 nM in data set [20]. For the same compound, the “Ratio IC50” value is reported as 81.7 in data set [3]; more than 161.8 in data set [4]; more than 161.8 in data set [5]; 48.5 in [11]; 9.1 in data set [12]; more than 161.8 in data set [13]. The “Ratio IC50” value in data set [15] is more than 161.8; in [16], 24.8; in data set [17] it was 6.3. Besides, the Activity entry in data set [10] is “Non-Toxic”.

These data come from ChEMBL document CHEMBL3875141, “2,4,5-Trisubstituted thiazole derivatives as HIV-1 NNRTIs effective on both wild-type and mutant HIV-1 reverse transcriptase: Optimization of the substitution of positions 4 and 5” (Eur J Med Chem, 2016).
